Measured values from paper PMC13103313 (Nature Communications, 2026).

What was measured:
[1] = target: NaV1.5 channels (Homo sapiens, UniProt Q14524); assay: Whole-cell patch-clamp recording of NaV1.5 currents in HEK293T cells; type: cell-based; details: HEK-293T, read-out: inhibition rate, NaV1.5 WT, 100 μM
[2] = test system: zebrafish larvae; assay: Heart rate recording in zebrafish larvae; type: in vivo; details: 10 μM
[3] = target: NaV1.5 F1760A (Homo sapiens, UniProt Q14524, F1760A); assay: Whole-cell patch-clamp of NaV1.5 F1760A mutant in HEK293T cells; type: cell-based; details: HEK-293T, read-out: inhibition rate, NaV1.5 F1760A
[4] = test system: Na+ current in primary ventricular myocytes; assay: Voltage-gated Na+ current in rat primary ventricular myocytes; type: cell-based; details: 10 µM; rat primary cardiomyocytes; 365 vs 480 nm
In short: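 Ventricular myocytes from 1–2-day-old Sprague-Dawley rats, dissociated with 0.05% trypsin and 0.1% collagenase II, with fibroblasts removed by 2 h pre-plating. Cultured in DMEM with 10% FBS at 37 °C. Whole-cell voltage clamp followed the HEK293T Na+ protocol (hold −120 mV, 50 ms step to −20 mV).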

[5] = test system: zebrafish larvae; assay: ISO-induced tachycardia model in zebrafish larvae; type: in vivo; details: 100 μM; 10 μM ISO 100 min; zebrafish larvae 3–4 dpf
[6] = target: NaV1.5 V405A (Homo sapiens, UniProt Q14524, V405A); assay: Whole-cell patch-clamp of NaV1.5 V405A mutant in HEK293T cells; type: cell-based; details: HEK-293T, read-out: inhibition rate, NaV1.5 V405A
Sequence of NaV1.5 V405A (Q14524 whole entry V405A): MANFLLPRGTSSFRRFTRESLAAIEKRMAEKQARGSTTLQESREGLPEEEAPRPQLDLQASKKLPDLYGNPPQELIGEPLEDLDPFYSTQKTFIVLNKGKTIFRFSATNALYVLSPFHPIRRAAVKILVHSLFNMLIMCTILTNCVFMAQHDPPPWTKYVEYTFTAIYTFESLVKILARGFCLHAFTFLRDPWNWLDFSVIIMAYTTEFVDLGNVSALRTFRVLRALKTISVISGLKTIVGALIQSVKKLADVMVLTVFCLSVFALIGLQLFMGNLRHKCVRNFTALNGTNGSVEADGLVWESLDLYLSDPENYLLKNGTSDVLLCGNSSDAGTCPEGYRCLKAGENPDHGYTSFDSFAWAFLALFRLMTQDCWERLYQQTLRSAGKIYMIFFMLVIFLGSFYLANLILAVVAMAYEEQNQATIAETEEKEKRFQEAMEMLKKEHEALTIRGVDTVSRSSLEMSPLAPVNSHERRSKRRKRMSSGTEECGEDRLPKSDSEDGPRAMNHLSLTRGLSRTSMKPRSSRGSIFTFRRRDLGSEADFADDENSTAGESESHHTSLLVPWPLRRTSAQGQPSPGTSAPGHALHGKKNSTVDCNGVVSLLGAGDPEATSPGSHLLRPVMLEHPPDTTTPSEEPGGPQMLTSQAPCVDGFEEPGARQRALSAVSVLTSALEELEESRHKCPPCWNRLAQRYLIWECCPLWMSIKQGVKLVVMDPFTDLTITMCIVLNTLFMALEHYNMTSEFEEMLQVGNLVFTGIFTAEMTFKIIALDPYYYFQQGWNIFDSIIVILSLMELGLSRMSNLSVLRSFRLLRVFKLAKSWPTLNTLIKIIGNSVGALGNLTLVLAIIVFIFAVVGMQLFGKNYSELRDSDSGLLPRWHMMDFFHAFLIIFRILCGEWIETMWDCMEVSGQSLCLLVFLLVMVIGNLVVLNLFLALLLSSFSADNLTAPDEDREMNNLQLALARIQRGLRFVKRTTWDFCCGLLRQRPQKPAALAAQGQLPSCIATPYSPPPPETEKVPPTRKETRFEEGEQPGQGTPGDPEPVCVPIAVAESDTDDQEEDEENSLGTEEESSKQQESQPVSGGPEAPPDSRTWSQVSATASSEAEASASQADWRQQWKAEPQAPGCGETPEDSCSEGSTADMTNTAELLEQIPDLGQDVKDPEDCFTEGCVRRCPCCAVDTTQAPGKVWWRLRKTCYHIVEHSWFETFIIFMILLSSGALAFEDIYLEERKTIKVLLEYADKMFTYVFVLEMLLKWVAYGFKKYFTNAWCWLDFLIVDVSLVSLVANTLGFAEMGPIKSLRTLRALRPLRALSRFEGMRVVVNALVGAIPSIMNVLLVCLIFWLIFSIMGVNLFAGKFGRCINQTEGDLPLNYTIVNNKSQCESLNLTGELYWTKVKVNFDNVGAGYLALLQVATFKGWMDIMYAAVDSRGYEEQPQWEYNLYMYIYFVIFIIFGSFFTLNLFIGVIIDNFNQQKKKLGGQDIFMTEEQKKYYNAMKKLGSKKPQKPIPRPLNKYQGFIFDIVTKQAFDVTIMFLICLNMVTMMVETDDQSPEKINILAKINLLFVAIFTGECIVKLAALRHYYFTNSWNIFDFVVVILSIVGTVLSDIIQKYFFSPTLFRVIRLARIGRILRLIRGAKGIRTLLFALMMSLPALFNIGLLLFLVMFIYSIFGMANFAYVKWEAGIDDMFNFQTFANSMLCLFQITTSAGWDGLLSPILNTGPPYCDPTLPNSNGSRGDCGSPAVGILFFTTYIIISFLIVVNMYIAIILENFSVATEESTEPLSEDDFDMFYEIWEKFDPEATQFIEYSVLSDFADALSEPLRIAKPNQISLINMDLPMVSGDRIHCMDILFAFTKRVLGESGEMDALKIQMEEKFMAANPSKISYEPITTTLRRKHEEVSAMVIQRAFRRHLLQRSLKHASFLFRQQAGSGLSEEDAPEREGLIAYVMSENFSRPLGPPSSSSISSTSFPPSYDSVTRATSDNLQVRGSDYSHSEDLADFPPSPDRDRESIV

Sequence of NaV1.5 channels (Q14524 whole entry): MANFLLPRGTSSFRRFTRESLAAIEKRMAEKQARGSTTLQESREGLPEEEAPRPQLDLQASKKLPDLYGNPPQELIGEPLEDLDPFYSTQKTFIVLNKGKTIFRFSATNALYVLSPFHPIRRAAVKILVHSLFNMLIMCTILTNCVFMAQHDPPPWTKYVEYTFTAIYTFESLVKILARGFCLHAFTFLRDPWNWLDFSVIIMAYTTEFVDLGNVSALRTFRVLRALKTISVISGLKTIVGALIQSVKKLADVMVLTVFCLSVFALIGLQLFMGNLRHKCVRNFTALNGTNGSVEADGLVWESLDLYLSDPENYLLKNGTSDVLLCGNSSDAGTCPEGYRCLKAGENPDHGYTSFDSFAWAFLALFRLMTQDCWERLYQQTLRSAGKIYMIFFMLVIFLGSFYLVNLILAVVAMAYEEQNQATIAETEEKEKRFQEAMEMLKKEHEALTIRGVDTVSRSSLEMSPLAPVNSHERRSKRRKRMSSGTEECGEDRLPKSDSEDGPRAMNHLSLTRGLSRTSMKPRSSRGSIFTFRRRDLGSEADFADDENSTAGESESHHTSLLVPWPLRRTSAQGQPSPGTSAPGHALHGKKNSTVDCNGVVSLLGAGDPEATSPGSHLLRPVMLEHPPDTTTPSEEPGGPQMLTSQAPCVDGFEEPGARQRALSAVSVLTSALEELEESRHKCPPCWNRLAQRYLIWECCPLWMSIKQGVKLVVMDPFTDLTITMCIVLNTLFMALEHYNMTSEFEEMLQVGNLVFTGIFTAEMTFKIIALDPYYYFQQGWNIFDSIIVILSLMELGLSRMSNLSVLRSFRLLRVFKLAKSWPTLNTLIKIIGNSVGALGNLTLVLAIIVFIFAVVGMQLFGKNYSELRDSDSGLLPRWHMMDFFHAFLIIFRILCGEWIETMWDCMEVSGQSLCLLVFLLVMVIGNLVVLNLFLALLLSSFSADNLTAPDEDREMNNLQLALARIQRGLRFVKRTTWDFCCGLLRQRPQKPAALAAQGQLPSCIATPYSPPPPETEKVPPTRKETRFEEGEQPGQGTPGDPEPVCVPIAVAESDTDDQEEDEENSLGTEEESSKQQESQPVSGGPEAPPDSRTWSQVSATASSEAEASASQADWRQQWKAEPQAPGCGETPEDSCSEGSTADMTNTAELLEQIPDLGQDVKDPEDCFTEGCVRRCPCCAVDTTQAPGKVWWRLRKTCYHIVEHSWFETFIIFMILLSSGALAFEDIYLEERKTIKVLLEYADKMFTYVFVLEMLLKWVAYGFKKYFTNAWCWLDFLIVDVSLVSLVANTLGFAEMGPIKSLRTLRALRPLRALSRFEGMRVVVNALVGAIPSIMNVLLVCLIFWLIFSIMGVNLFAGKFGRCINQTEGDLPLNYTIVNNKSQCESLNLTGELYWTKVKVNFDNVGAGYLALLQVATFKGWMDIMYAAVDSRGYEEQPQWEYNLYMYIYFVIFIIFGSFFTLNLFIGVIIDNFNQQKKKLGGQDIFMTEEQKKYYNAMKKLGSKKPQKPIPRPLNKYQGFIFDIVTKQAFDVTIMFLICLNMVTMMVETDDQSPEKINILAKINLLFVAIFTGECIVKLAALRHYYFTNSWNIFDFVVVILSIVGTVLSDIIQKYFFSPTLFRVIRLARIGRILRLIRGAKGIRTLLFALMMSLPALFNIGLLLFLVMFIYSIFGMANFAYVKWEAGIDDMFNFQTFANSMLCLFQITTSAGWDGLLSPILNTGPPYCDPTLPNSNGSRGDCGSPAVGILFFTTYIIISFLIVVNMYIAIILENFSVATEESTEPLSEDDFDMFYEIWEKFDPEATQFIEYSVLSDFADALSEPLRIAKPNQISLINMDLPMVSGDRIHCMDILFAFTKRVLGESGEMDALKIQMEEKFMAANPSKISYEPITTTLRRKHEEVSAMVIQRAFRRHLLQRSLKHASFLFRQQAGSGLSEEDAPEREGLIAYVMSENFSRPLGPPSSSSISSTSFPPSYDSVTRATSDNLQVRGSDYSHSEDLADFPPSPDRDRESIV

In the case of `C=C[C@H]1C[N@@]2CC[C@H]1C[C@@H]2[C@@H](O)c1ccnc2ccc(OC)cc12` [Quinidine, quinidine], the inhibition at 100 µM [1] is reported as 77.6 ± 3.2%, the “heart rate normalized to control in dark” value ([2]; soaking 1-[…] in the dark, zebrafish larvae 2 dpf) is reported as 90.8 ± 1.4% and the “heart rate normalized to control in dark” value ([2]; 365 nm followed by 480 nm illumination, 5 min each) is reported as 91.6 ± 1.3%. The “heart rate normalized to control in dark” value ([2]; after 365 nm illumination for 5 min) was 93.9 ± 0.9%, the inhibition at 100 µM [3] was 32.6 ± 1.8% and the “photoswitching efficacy (optical control), Na+ current” value [4] was 0.8 ± 0.8%. For the same molecule, the “effect on heart rate in ISO-pretreated larvae” value [5] was “markedly attenuate heart rate” and the inhibition at 100 µM [6] was 51.2 ± 2.3%.
